Source: PubChem BioAssay
Active and inactive are the calls of the source.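 How the source made its calls, unless noted: active means Her2 level under about 52% in both replicate screens, with viability over 70% of control (limit read from the data); inconclusive means Her2 under the limit in one screen only, or viability under 70%; inactive means Her2 level above the set limit.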

Tests used:
[1] = reducers of endogenous Her2 protein level, primary screen, SKBR3 breast tumor cells, AlphaScreen, ATP viability (AID 461); settings: 18-24 h, measured here: SKBR3 viability, ATP luminescence, at 10 µM;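 on Her2 level: lower value means less Her2 protein in the cells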;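 on viability: percent of carrier control wells set as 100% viability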
[2] = biological target: Receptor tyrosine-protein kinase erbB-2 (Homo sapiens) (UniProt P04626); experiment: as above; settings: 18-24 h, at 10 µM, stronger effect = lower value
Sequence of Receptor tyrosine-protein kinase erbB-2 (Homo sapiens) (P04626 whole entry, looked up): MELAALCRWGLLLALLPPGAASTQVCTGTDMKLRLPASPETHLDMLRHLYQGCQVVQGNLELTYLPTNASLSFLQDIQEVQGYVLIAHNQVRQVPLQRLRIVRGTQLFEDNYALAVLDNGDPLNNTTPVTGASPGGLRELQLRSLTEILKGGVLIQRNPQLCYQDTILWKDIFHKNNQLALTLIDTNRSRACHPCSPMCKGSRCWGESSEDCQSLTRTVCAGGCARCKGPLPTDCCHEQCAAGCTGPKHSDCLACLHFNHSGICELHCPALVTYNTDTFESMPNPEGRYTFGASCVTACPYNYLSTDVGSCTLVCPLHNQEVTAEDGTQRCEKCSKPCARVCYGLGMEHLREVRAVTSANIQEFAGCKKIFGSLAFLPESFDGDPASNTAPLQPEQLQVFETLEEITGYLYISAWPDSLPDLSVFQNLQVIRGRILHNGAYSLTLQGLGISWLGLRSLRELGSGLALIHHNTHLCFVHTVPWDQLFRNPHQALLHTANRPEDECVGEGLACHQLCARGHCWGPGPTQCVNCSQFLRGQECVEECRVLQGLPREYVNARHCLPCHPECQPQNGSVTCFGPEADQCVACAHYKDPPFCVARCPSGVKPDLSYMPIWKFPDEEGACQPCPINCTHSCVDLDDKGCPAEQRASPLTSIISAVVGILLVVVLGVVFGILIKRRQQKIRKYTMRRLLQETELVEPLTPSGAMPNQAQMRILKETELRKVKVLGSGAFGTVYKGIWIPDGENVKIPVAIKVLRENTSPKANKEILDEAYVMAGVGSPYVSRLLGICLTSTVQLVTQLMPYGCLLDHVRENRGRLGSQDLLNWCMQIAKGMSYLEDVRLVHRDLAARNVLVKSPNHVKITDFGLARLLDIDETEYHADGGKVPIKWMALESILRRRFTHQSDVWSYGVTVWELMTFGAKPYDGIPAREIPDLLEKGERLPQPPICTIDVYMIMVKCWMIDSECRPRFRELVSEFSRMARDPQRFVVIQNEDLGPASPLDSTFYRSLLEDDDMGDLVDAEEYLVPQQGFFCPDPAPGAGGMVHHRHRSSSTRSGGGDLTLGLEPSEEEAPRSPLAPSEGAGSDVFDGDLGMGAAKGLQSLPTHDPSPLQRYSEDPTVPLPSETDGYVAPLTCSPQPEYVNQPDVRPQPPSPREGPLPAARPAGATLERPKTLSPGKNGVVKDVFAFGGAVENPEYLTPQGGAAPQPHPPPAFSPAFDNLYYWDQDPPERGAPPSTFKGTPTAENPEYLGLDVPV

[3] = SK-BR-3 cell growth inhibitors, pilot screen, 24 h, human (AID 572;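 active means viability at or below 10% of carrier control in both of two separate runs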;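 further: compound exposure lasted between 18 and 24 h rather than exactly 24 h; 100% = carrier-treated control wells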); settings: SK-BR-3 viability, CellTiter-Glo luminescence, at 10 µM, stronger effect = lower value
[4] = HUVEC growth inhibition – cell-based, human, primary screen (AID 575;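 active means viability at or below 30% in both replicate assays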;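 further: 100% = median of untreated cell wells with 0.1% DMSO on each plate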); settings: HUVEC proliferation, CellTiter-Glo luminescence, 72 h; at 10 µM; stronger effect = lower value
Procedure, shortened: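 Material: primary human umbilical vein endothelial cells / Schedule: 72 h exposure, 37 °C, 5% CO2, 30 min RT equilibration / Signal: ATP-based CellTiter-Glo luminescent read / Read-out basis: percent of median DMSO-control luminescence / Control set: 32 DMSO-only cell-control wells (high), 32 MePR drug-control wells (low) per plate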

[5] = growth inhibitors of H69AR lung tumor, primary screen, human, duplicate replicates (AID 580;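 active means viability at or under a set limit in both replicates, limit being median viability minus 3 SD, cut at about 48% in these data, passing the limit was not always enough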;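 further: 100% = mean luminescence of untreated wells and 0% = no signal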); settings: H69AR lung tumor cells viability, ATP luminescence, 72 h; at 10 µM; stronger effect = lower value
[6] = reversal of MRP1-mediated doxorubicin resistance, pilot screen, H69AR cells, doxorubicin co-treatment (AID 601;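 active means viability loss from added drug above about 55%, and viability with drug at most 40%, in both replicates, limit read from the data, passing the limit was not always enough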); settings: CellTiter-Glo, 72 h, at 10 µM; for differential viability (reversal): stronger effect = higher value
[7] = 384-well plate pilot, post-Golgi transport modulator project, inhibition of yeast transport mutant growth (AID 636; in the data active means inhibition above about 31%); settings: absorbance 615 nm, about 18 h, stronger effect = higher value
[8] = growth suppression of yeast trafficking mutant, preliminary HTS, modulators of trafficking downstream of Golgi apparatus project, 1536-format plate, OD 615 nm (AID 637; in the data active means inhibition above about 30%); settings: yeast transport mutant growth, absorbance 615 nm, 18 h; stronger effect = higher value
[9] = H69AR cells + 2 uM doxorubicin, measured here: viability with 2 uM doxorubicin, stronger effect = lower value
[10] = H69AR cells, compound alone cytotoxicity

COc1cccc(NC(=O)COC(=O)c2ccco2)c1
viability [1]: 112%
Her2 level [2]: 94% (inactive)
viability [3]: 112% (inactive)
viability [4]: 97.6% (inactive)
viability [5]: 83.8% (inactive)
differential viability (reversal) ([6]; H69AR cells + 2 uM doxorubicin): 2.71% (inactive)
viability [6, 9]: 81.1%
viability [6, 10]: 83.8%
inhibition [7]: -6.8% (inactive)
inhibition [8]: -1.27% (inactive)

O=c1c(CN2CCN(Cc3ccccc3)CC2)coc2ccc(Cl)cc12
viability [1]: 90%
Her2 level [2]: 85.5% (inactive)
viability [3]: 90% (inactive)
viability [4]: 100% (inactive)
viability [5]: 95.7% (inactive)
differential viability (reversal) ([6]; H69AR cells + 2 uM doxorubicin): 12.5% (inactive)
viability [6, 9]: 83.3%
viability [6, 10]: 95.7%
inhibition [7]: -4.81% (inactive)
inhibition [8]: -6.89% (inactive)

COc1ccc(-c2nnc(SCC#N)o2)cc1
viability [1]: 104%
Her2 level [2]: 91.5% (inactive)
viability [3]: 104% (inactive)
viability [4]: 107% (inactive)
viability [5]: 103% (inactive)
differential viability (reversal) ([6]; H69AR cells + 2 uM doxorubicin): 13.6% (inactive)
viability [6, 9]: 89.1%
viability [6, 10]: 103%
inhibition [7]: -5.47% (inactive)
inhibition [8]: 0.65% (inactive)

NS(=O)(=O)c1ccc(NCc2c(F)cccc2Cl)cc1
viability [1]: 100%
Her2 level [2]: 95.5% (inactive)
viability [3]: 100% (inactive)
viability [4]: 102% (inactive)
viability [5]: 82.9% (inactive)
differential viability (reversal) ([6]; H69AR cells + 2 uM doxorubicin): 6.38% (inactive)
viability [6, 9]: 76.5%
viability [6, 10]: 82.9%
inhibition [7]: -3.82% (inactive)
inhibition [8]: 7.54% (inactive)

COCCn1c(C)cc(C(=O)CSc2nc3ccccc3c(=O)[nH]2)c1C
viability [1]: 88.5%
Her2 level [2]: 67% (inactive)
viability [3]: 88.5% (inactive)
viability [4]: 64.6% (inactive)
viability [5]: 80.9% (inactive)
differential viability (reversal) ([6]; H69AR cells + 2 uM doxorubicin): -8.01% (inactive)
viability [6, 9]: 88.9%
viability [6, 10]: 80.9%
inhibition [7]: -5.47% (inactive)
inhibition [8]: -3.61% (inactive)

Cc1cc(C)cc(-n2nnc(C(=O)NCc3ccco3)c2N)c1
viability [1]: 101%
Her2 level [2]: 82% (inactive)
viability [3]: 101% (inactive)
viability [4]: 89.4% (inactive)
viability [5]: 88.5% (inactive)
differential viability (reversal) ([6]; H69AR cells + 2 uM doxorubicin): -4.65% (inactive)
viability [6, 9]: 93.2%
viability [6, 10]: 88.5%
inhibition [7]: -0.14% (inactive)
inhibition [8]: -4.92% (inactive)

CC1CCC2C(C1)c1sc(=O)[nH]c1SC2(C)C (stereo not given)
viability [1]: 85%
Her2 level [2]: 111% (inactive)
viability [3]: 85% (inactive)
viability [4]: 60.5% (inactive)
viability [5]: 106% (inactive)
differential viability (reversal) ([6]; H69AR cells + 2 uM doxorubicin): 2.79% (inactive)
viability [6, 9]: 103%
viability [6, 10]: 106%
inhibition [7]: 0.9% (inactive)
inhibition [8]: 13.2% (inactive)

O=C1OCCC1Sc1ncnc2sc3c(c12)CCC3 (stereo not given)
viability [1]: 95.5%
Her2 level [2]: 84.5% (inactive)
viability [3]: 95.5% (inactive)
viability [4]: 97.6% (inactive)
viability [5]: 104% (inactive)
differential viability (reversal) ([6]; H69AR cells + 2 uM doxorubicin): 11.8% (inactive)
viability [6, 9]: 91.9%
viability [6, 10]: 104%
inhibition [7]: -4.67% (inactive)
inhibition [8]: -0.32% (inactive)

COc1ccc(CNC(=O)COC(=O)c2n[nH]c3ccccc23)cc1OC
viability [1]: 88%
Her2 level [2]: 84.5% (inactive)
viability [3]: 88% (inactive)
viability [4]: 89.7% (inactive)
viability [5]: 92.6% (inactive)
differential viability (reversal) ([6]; H69AR cells + 2 uM doxorubicin): 8.04% (inactive)
viability [6, 9]: 84.6%
viability [6, 10]: 92.6%
inhibition [7]: -7.47% (inactive)
inhibition [8]: 2.38% (inactive)

O=C(NCc1ccco1)c1cc2n(n1)C(C(F)(F)F)CC(c1ccc(F)cc1)N2 (stereo not given)
viability [1]: 120%
Her2 level [2]: 106% (inactive)
viability [3]: 120% (inactive)
viability [4]: 67.1% (inactive)
viability [5]: 86.8% (inactive)
differential viability (reversal) ([6]; H69AR cells + 2 uM doxorubicin): 3.92% (inactive)
viability [6, 9]: 82.9%
viability [6, 10]: 86.8%
inhibition [7]: -4.8% (inactive)
inhibition [8]: -4.68% (inactive)

CN(c1ccccc1)C(c1ccc(F)cc1)c1nnnn1CC1CCCO1 (stereo not given)
viability [1]: 104%
Her2 level [2]: 98% (inactive)
viability [3]: 104% (inactive)
viability [4]: 97% (inactive)
viability [5]: 94.1% (inactive)
differential viability (reversal) ([6]; H69AR cells + 2 uM doxorubicin): 6.48% (inactive)
viability [6, 9]: 87.6%
viability [6, 10]: 94.1%
inhibition [7]: -4.32% (inactive)
inhibition [8]: 0.83% (inactive)

CC(C)NC(=O)CSc1nc2ccccc2n1-c1ccccc1
viability [1]: 88.5%
Her2 level [2]: 101% (inactive)
viability [3]: 88.5% (inactive)
viability [4]: 100% (inactive)
viability [5]: 84.3% (inactive)
differential viability (reversal) ([6]; H69AR cells + 2 uM doxorubicin): -8.05% (inactive)
viability [6, 9]: 92.4%
viability [6, 10]: 84.3%
inhibition [7]: 2.86% (inactive)
inhibition [8]: -4.13% (inactive)

COc1ccc(/C(O)=C2/C(=O)C(=O)N(CC3CCCO3)C2c2cccc(OC)c2)cc1 (stereo not given)
viability [1]: 106%
Her2 level [2]: 87.5% (inactive)
viability [3]: 106% (inactive)
viability [4]: 81.9% (inactive)
viability [5]: 94.2% (inactive)
differential viability (reversal) ([6]; H69AR cells + 2 uM doxorubicin): 7.73% (inactive)
viability [6, 9]: 86.5%
viability [6, 10]: 94.2%
inhibition [7]: -4.93% (inactive)
inhibition [8]: 2.3% (inactive)

CCCc1nnc2n1N=C(c1ccc(OC)c(OC)c1)CS2
viability [1]: 85%
Her2 level [2]: 80% (inactive)
viability [3]: 85% (inactive)
viability [4]: 68.7% (inactive)
viability [5]: 69.9% (inactive)
differential viability (reversal) ([6]; H69AR cells + 2 uM doxorubicin): 3.1% (inactive)
viability [6, 9]: 66.8%
viability [6, 10]: 69.9%
inhibition [7]: -5.33% (inactive)
inhibition [8]: 2.62% (inactive)

c1ccc(-c2cc3c(nn2)CCc2nonc2-3)cc1
viability [1]: 98.5%
Her2 level [2]: 102% (inactive)
viability [3]: 98.5% (inactive)
viability [4]: 117% (inactive)
viability [5]: 97.8% (inactive)
differential viability (reversal) ([6]; H69AR cells + 2 uM doxorubicin): -9.73% (inactive)
viability [6, 9]: 108%
viability [6, 10]: 97.8%
inhibition [7]: 0% (inactive)
inhibition [8]: 4.26% (inactive)

Clc1ccc(Cl)c(-c2ccc(/C=N/c3ncn[nH]3)o2)c1
viability [1]: 105%
Her2 level [2]: 81% (inactive)
viability [3]: 105% (inactive)
viability [4]: 64.5% (inactive)
viability [5]: 72.8% (inactive)
differential viability (reversal) ([6]; H69AR cells + 2 uM doxorubicin): -11.9% (inactive)
viability [6, 9]: 84.8%
viability [6, 10]: 72.8%
inhibition [7]: -6.8% (inactive)
inhibition [8]: 4.59% (inactive)
